Measured values collected from several papers.
Compare with care: the assays were run in different laboratories.
Target: SNF-related serine/threonine-protein kinase (SNRK, Homo sapiens, UniProt Q9NRH2)
Residues used in one study (Q9NRH2 1-765): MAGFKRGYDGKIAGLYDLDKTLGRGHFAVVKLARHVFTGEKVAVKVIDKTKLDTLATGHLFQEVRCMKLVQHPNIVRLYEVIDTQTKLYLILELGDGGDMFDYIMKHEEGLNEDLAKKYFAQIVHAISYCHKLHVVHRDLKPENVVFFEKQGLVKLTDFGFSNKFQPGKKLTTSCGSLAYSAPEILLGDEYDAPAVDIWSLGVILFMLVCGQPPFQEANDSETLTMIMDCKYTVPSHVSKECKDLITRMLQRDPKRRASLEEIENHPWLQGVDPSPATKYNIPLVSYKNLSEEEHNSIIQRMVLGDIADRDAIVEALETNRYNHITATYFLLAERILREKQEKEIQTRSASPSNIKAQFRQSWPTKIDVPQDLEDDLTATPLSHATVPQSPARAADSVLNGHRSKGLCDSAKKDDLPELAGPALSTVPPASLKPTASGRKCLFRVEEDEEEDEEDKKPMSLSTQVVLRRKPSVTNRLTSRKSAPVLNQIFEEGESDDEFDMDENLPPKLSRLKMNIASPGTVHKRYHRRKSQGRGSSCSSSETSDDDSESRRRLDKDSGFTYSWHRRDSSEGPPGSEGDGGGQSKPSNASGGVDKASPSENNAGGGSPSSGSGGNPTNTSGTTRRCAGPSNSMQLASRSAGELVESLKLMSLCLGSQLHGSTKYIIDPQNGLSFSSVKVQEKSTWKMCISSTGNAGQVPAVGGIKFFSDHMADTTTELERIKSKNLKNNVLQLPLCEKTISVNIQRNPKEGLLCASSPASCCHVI

Structure (SMILES) | observed | method | tested at | remaining binding
O=C(NCCCN1CCOCC1)c1ccc(Nc2ncc(Cl)c(-c3ccc(Cl)s3)n2)cc1 | binding | competition with immobilised ligand | 1 µM | 100%
F[C@@H]1CCN(c2nccc(-c3cnn4ncccc34)n2)C1 | binding | – | 1 µM | 100%
COc1ncc2cc3ccccc3nc2c1C#N | cell-free assay | competition with immobilised ligand | 5 µM | 100%
COc1ccnn2ncc(-c3ccnc(N(C)C)n3)c12 | binding | – | 1 µM | 93%
C[C@H](c1ccnc(Nc2nc3ccc(-c4cc(N(C)C)ncn4)cc3[nH]2)c1)N1CCN(C(=O)CC(F)(F)F)CC1 | cell-free assay | competition with immobilised ligand | 0.1 µM | 100%
O=C(c1ccc(Nc2nccc(-c3cc4ccccc4s3)n2)cc1)N1CCC(N2CCCC2)CC1 | binding | competition with immobilised ligand | 1 µM | 100%
C[C@@H](c1ccc(-n2cnc3c(N)ncnc32)cc1)N1CCc2nn(C)c(Cc3ccccc3)c2C1=O | binding | competition with immobilised ligand | 0.1 µM | 98%
c1cncc(-c2cccc(Nc3nccc(NC4CCCCC4)n3)c2)c1 | binding | competition with immobilised ligand | 10 µM | 69%
O=C(Nc1c[nH]nc1C(=O)NC1CCNCC1)c1cc(F)cc(F)c1 | binding | competition with immobilised ligand | 1 µM | 97%
COc1ccc2c(c1)O[C@@H](c1ccc(OC)c(OC)c1)C[C@H]2NC(=O)C1(c2ccc3c(c2)OC(F)(F)O3)CC1 | cell-free assay | competition with immobilised ligand | 1 µM | 90%
O=C(c1ccc(Nc2ncc(Cl)c(-c3cc4ccccc4s3)n2)cc1)N1CCC(N2CCCC2)CC1 | binding | competition with immobilised ligand | 1 µM | 87%
N[C@@H]1CCN(c2nccc(-c3cnn4ncccc34)n2)C1 | binding | – | 1 µM | 100%
CC(=O)N1CCC(c2ccc(C(=O)NC3=NCCN3)cc2C(F)(F)F)CC1 | cell-free assay | competition with immobilised ligand | 1 µM | 98%
Nc1ncc2c(n1)-c1c([nH]c3ccc(C#CC4CC4)cc13)CCCC2 | binding | competition with immobilised ligand | 1 µM | 88%
C[C@H]1CCN(c2nccc(-c3cnn4ncccc34)n2)C1 | binding | – | 1 µM | 81%
CS(=O)(=O)N1CCCC(NC(=O)[C@H](CCC2CCCCC2)NC(=O)c2ccc(CNc3ncnc4c3nnn4-c3ccccc3)cc2)C1 (stereo partly shown) | cell-free assay | competition with immobilised ligand | 0.1 µM | 81%
CN(c1nccc(-c2cnn3ncccc23)n1)C1CC1 | binding | – | 1 µM | 100%
CO[C@@H](C)c1c(Nc2ccc([C@H](N(C)C(=O)C3CCS(=O)(=O)CC3)C(F)(F)F)cc2)cnc2cc(Cl)nn12 | cell-free assay | competition with immobilised ligand | 1 µM | 100%
CN(C)c1nccc(-c2cnn3ncccc23)n1 | binding | – | 1 µM | 100%
Cc1noc([C@H]2C[C@@H](c3ccc(C(F)(F)F)cc3)CN(C(=O)N3CCS(=O)(=O)C3)C2)n1 | cell-free assay | competition with immobilised ligand | 1 µM | 100%
CN(C)c1nccc(-c2cnc3ncccn23)n1 | binding | – | 1 µM | 91%
COc1cnc(Nc2cccc(S(N)(=O)=O)c2)nc1N1CCN(c2ccccc2)CC1 | binding | competition with immobilised ligand | 1 µM | 88%
